From ChEMBL document CHEMBL3596176, “Geleganidines A-C, Unusual Monoterpenoid Indole Alkaloids from Gelsemium elegans” (J Nat Prod, 2015)

Key:
MCF7 = assay: Cytotoxicity against human MCF7 cells assessed as inhibition of cell growth after 72 hrs by MTT assay; assay type: functional, cell-based; conditions: MCF7, 72 h
Outline: (§1)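 Cells kept in RPMI 1640 plus 10% FBS at 37 °C in humidified 5% CO2. Seeded for 24 h, then exposed to a range of compound concentrations for 72 h. MTT (5 mg/mL solution) added, followed by 4 h incubation. Medium removed and formazan dissolved in DMSO; absorbance at 570 nm. IC50 taken from dose-response curves, reported as mean ± SD.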

[1] = Cytotoxicity against rat PC12 cells assessed as inhibition of cell growth after 72 hrs by MTT assay; assay type: functional, cell-based; conditions: PC-12, 72 h; outline: as §1

SMILES	IC50 (MCF7)	IC50 [1]
C/C=C1\CN2C(=O)[C@]3(c4ccc(OC)cc4/N=N/c4cc(OC)ccc4[C@@]45C[C@H]6[C@H]7CO[C@@H]4C[C@H]7/C(=C/C)CN6C5=O)C[C@H]2[C@H]2CO[C@@H]3C[C@@H]12	38.4 µM	> 50 µM
C/C=C1\CN[C@H]2C[C@@]3(C(=O)N(OC)c4ccccc43)[C@H]3C[C@@H]1[C@@H]2CO3	> 50 µM	> 50 µM
C/C=C1\CN(C=O)[C@H]2C[C@@]3(C(=O)N(OC)c4cc(OC)ccc43)[C@H]3C[C@@H]1[C@@H]2CO3	> 50 µM	> 50 µM
C/C=C1\CN(C(=O)N2C/C(=C\C)[C@@H]3C[C@H]4OC[C@@H]3[C@@H]2C[C@@]42C(=O)N(OC)c3cc(OC)ccc32)[C@H]2C[C@@]3(C(=O)N(OC)c4ccccc43)[C@H]3C[C@@H]1[C@@H]2CO3	> 50 µM	16.1 µM
C/C=C1\CN[C@H]2C[C@@]3(C(=O)N(OC)c4cc(OC)ccc43)[C@H]3C[C@@H]1[C@@H]2CO3	> 50 µM	> 50 µM
C/C=C1\CN2C(=O)[C@]3(c4ccc(OC)cc4NOC)C[C@H]2[C@H]2CO[C@@H]3C[C@@H]12	> 50 µM	> 50 µM
C/C=C1\CN2C(=O)[C@]3(c4ccc(OC)cc4N)C[C@H]2[C@H]2CO[C@@H]3C[C@@H]12	> 50 µM	> 50 µM
